Only some compounds are listed: those with a hit (about 3.1% of all), similar ones and a draw of the others.
Hep lipid drop = hepatic lipid droplet formation modulation | inhibition, % at 6.5 µM | AID 1656 | 0.4% of 240,000 active | AML12 mouse hepatocytes, oleate lipid droplets, BODIPY imaging;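 active means lipid droplet intensity inhibited by at least 50%, with more than 500 cells counted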
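Assay system: AML12 hepatocytes (mouse); Probe or stimulus: oleic acid at 100 µM to induce lipid droplet formation; Dosing: compound at 6.5 µM only; Schedule: compound with oleate, overnight; Detection: fluorescence imaging, 20x objective, two fields per well; Measure: % inhibition of lipid droplet signal.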
V-ATPase pHluor = regulators of yeast V-ATPase proton transport. S. cerevisiae, pHLuorin cytosolic pH fluorescence. response, % at 10 µM. 0.37% of 350,000 active. AID 504577; in the data active means response mostly above about 7.3%, no sharp cut-off; inactive means mostly below about 5.4%; further: actives read high
ADAM10 inh = ADAM10 inhibition, QFRET primary screen | O14672 | inhibition, % at 7 µM | 0.62% of 370,000 active | recombinant ADAM10, EDANS/DABCYL FRET peptide cleavage, 3 h;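 active means inhibition above a per-campaign cutoff equal to the mean of compounds falling between control-based bounds plus 3 SD, cut at about 20% in these data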
MPTP inh = blocks calcium-induced mitochondrial swelling; isolated mouse mitochondria, Ca2+ swelling absorbance, 30 min; inhibition, % at 10 µM; 1.4% of 360,000 active; AID 602449;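 active means inhibition of 50% or more, scaled per plate between neutral and stimulator controls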
aDG glyco up = increases alpha dystroglycan glycosylation; AID 624168; 0.22% of 360,000 active; Pro5-aDG cells, alpha-DG glycosylation AlphaScreen (IIH6); 0% Pro5, 100% B10-LARGE cell signal; activation, % at 10 µM;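 active means activation of at least 8% versus controls, or a plate z-score of at least 8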;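 further: Pro5 are CHO cells carrying HIG-tagged alpha-DG that lacks glycosylation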
ADAM17 inh = inhibits human ADAM17. 0.83% of 370,000 active. recombinant ADAM17, EDANS/DABCYL FRET peptide cleavage. inhibition, % at 6.95 µM;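 active means inhibition above the mean of compounds lying between control limits plus 3 SD, set per campaign, cut at about 8.5% in these data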
Target sequence (P78536 215-824 limits assumed): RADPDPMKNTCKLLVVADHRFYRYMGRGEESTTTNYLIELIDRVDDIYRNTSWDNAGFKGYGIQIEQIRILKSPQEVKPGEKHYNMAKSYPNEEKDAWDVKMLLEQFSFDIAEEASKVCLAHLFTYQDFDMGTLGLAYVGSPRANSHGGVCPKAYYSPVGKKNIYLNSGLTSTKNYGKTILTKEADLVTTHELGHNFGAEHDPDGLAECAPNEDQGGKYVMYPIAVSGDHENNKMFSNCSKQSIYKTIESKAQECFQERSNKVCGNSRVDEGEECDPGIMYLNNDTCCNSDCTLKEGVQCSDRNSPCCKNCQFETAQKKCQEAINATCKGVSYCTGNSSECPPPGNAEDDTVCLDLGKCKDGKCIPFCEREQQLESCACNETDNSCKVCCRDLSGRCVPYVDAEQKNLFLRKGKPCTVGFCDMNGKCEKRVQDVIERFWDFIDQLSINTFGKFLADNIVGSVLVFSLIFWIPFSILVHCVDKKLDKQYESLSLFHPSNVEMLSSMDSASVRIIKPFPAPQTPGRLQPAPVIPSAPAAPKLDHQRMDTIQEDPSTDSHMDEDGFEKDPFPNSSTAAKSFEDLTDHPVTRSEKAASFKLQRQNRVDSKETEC
Rh123 counter = Rhodamine 123 counter-screen of mitochondrial pore hits; inhibition, % at 10 µM; AID 624504; 78% of 5,000 active; shares compounds with MPTP inh; isolated mitochondria, membrane potential, Rhodamine 123 fluorescence; in the data active means inhibition above about 22%
MPTP swell DR = MPTP inhibition, dose response swelling confirmation | shares compounds with MPTP inh | isolated mitochondria swelling, absorbance | IC50, µM | 58% of 780 active | AID 651561; in the data active means IC50 below about 20 µM
MPTP cs DR = MPTP inhibitor counter-screen activity, dose response | isolated mitochondria counterscreen, fluorescence read-out | IC50, µM | shares compounds with MPTP inh | 49% of 780 active | AID 651564; in the data active means IC50 below about 80 µM
ADAM10 confirm = confirmation of inhibitors of human ADAM10. shares compounds with ADAM10 inh. ADAM10 QFRET peptide cleavage, EDANS fluorescence. AID 743208. 1% of 2,100 active. inhibition, % at 6.95 µM;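 active means inhibition above about 20% chosen separately for each screening run, limit read from the data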
ADAM17 ctr = ADAM17 inhibition, counter-screen for ADAM10 exosite hits | 0.5% of 2,100 active | shares compounds with ADAM10 inh | AID 743214 | inhibition, % at 6.95 µM | ADAM17 QFRET peptide cleavage, EDANS fluorescence;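 active means mean triplicate inhibition above the solvent-only control wells' mean plus 3 SD, cut at about 12% in these data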
ADAM10 counter = ADAM10 inhibition, counter-screen for ADAM17 exosite hits. shares compounds with ADAM17 inh. recombinant ADAM10, EDANS/DABCYL FRET peptide cleavage, 3 h. inhibition, % at 6.95 µM. 47% of 2,900 active. AID 743256;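 active means mean inhibition over the triplicate runs exceeds the activity threshold set in the earlier primary screen, cut at about 20% in these data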
ADAM17 confirm = confirmation of inhibitors of human ADAM17. shares compounds with ADAM17 inh. inhibition, % at 6.95 µM. 65% of 2,900 active. recombinant ADAM17, EDANS/DABCYL QFRET peptide cleavage;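 active means mean inhibition across replicates above the hit cutoff set in the primary screen, cut at about 8.5% in these data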
Numbers stand for hits; – = inactive; · = no result given.

SMILES	Hep lipid drop	V-ATPase pHluor	ADAM10 inh	MPTP inh	aDG glyco up	ADAM17 inh	Rh123 counter	ADAM10 confirm	ADAM17 ctr	ADAM10 counter	ADAM17 confirm	others
C/C(=N/Nc1ccc([N+](=O)[O-])cc1)c1ccc(C)cc1C	–	–	23.1	65.0	–	9.6	60.5	–	–	–	14.9
CCn1nc([N+](=O)[O-])c(C(C#N)c2nc3cc(C(F)(F)F)ccc3s2)c(Cl)c1=O (stereo unspecified)	–	–	27.6	113.9	–	11.0	–	–	–	22.8	13.7
COC(=O)[C@]12C[C@H](CC(=O)NCCCN3CCCC3=O)C(=O)N(CCC3=CCCCC3)C1=C[C@H](C1CCCC1)O[C@@H]2C	·	·	–	·	·	–	·	·	·	·	·
N#CCC[C@@H]1CC[C@]2(CCCN(Cc3ccc(Cl)cc3)C2)O1	·	·	–	·	·	–	·	·	·	·	·
Cc1cccc(Nc2nc(N)c([N+](=O)[O-])c(N3CC(C)CC(C)C3)n2)c1 (stereo unspecified)	–	–	20.4	56.0	–	9.4	–	·	·	30.8	16.9	MPTP swell DR=–;MPTP cs DR=62.7
Cc1cc(C(=O)OC(C(=O)Nc2cccc(C(F)(F)F)c2)c2ccccc2)c(C)o1 (stereo unspecified)	–	–	30.1	67.5	–	15.9	73.1	–	–	38.2	24.5
CCN(CC(=O)Nc1ccc(OC)cc1)CC(=O)Nc1ccc(Br)cc1F	–	–	–	–	–	–	·	·	·	·	·
CCOc1ccccc1NC(=O)C(OC(=O)c1ccc(O)cc1)c1ccccc1 (stereo unspecified)	–	–	–	88.6	–	9.6	86.4	·	·	32.7	19.9
c1ccc(CN2CCC(Nc3nc(-c4ccccc4)nc4ccccc34)CC2)cc1	–	–	20.9	105.5	–	8.9	–	–	–	21.8	14.8
N#CC1=C(N)NC(SCC(=O)c2ccc(Br)cc2)=C(C#N)C12CCCCC2	–	–	21.8	90.0	–	12.6	80.4	–	–	41.7	18.6
Cc1cc(C(=O)NCCc2ccc(Cl)cc2)c2ccccc2n1	·	–	–	–	–	–	·	·	·	·	·
S=C(NCc1ccc(Cl)cc1)Nc1ccncc1	–	–	–	98.3	–	8.9	102.9	·	·	–	13.2
Clc1cccc(N/N=C/c2ccncc2)c1	–	–	–	–	–	–	·	·	·	·	·
CC1=C(C(=O)Nc2ccc([N+](=O)[O-])cc2)C(c2cccc(C(F)(F)F)c2)NC(=S)N1c1ccccc1 (stereo unspecified)	–	–	34.5	75.4	–	17.7	89.5	–	–	59.2	31.7
Cc1ccc2ccccc2c1C(O)c1ncc(-c2ccc(C(F)(F)F)cc2)[nH]1 (stereo unspecified)	·	·	–	–	–	–	·	·	·	·	·
CCSc1nsc(NC(=O)Nc2cccc(OC)c2)n1	–	–	–	84.1	–	10.8	85.4	·	·	–	14.1
CC(C)C[C@H]1CNC(=S)N1C[C@H]1CCCN1C[C@H](Cc1ccc(O)cc1)N1C[C@H](Cc2ccc(O)cc2)N(CCc2ccccc2)C1=S	·	·	–	–	–	–	·	·	·	·	·
Cc1onc(-c2ccccc2)c1C(=O)OCC(=O)Nc1ccc(OC(F)(F)F)cc1	·	–	24.8	86.5	–	9.4	90.6	–	–	32.6	17.2
COc1ccc2c(c1)CCCN2C(=O)C1CCCN(S(=O)(=O)c2cccc3ccccc23)C1 (stereo unspecified)	·	·	–	·	·	–	·	·	·	·	·
CCOC(=O)c1c(-c2ccccc2)csc1NC(=O)CSc1nc(N)cc(N)n1	–	–	25.6	80.0	–	13.4	42.7	–	–	–	9.8
COC(=O)C1CN(Cc2cn(Cc3ccccc3)nn2)CCS(=O)(=O)N1Cc1ccc(F)cc1 (stereo unspecified)	·	·	–	·	·	–	·	·	·	·	·
CC1CCN(C2=NC(=O)N(c3ccc(Br)cc3)C(=O)C2)CC1	·	·	–	·	·	–	·	·	·	·	·
CCN(C(=O)[C@H]1CC(=O)O[C@@H]1c1ccccc1)c1ccccc1	·	·	–	·	·	–	·	·	·	·	·
COc1ccc(-n2c(Cc3cccn3C)nnc2SCC(=O)Nc2ccccc2)cc1	–	–	–	–	–	–	·	·	·	·	·
COCCNC(=O)C1Cc2c(ccc3ccccc23)O1 (stereo unspecified)	–	–	–	–	–	–	·	·	·	·	·
SMILES	Hep lipid drop	V-ATPase pHluor	ADAM10 inh	MPTP inh	aDG glyco up	ADAM17 inh	Rh123 counter	ADAM10 confirm	ADAM17 ctr	ADAM10 counter	ADAM17 confirm	others
COC(=O)[C@@H](NC(=O)O[C@@H]1C(=O)c2ccc(OC)cc2O[C@H]1c1cccc(C(F)(F)F)c1)C(C)C	–	·	·	·	·	·	·	·	·	·	·
Cc1ccc(NS(=O)(=O)c2ccc(C3CCCCC3)cc2)cc1	–	–	–	72.9	–	8.9	77.8	·	·	37.8	18.3
Cc1onc(-c2c(F)cccc2Cl)c1C(=O)Nc1cc(S(=O)(=O)N2CCCCC2)ccc1O	·	–	27.2	84.5	–	11.7	83.7	–	–	40.0	17.8
C=CCN1[C@@H](CC(C)C)COc2cccc(N3CCCC3)c2S1(=O)=O	·	·	–	·	·	–	·	·	·	·	·
Cc1[nH]n(-c2ccc([N+](=O)[O-])cc2)c(=O)c1C=NCC1CCCO1 (stereo unspecified)	–	–	–	–	–	–	·	·	·	·	·
COc1ccc(-c2noc(C3CCCN(C(=O)Nc4ccc5c(c4)OCO5)C3)n2)cc1 (stereo unspecified)	·	·	–	·	·	–	·	·	·	·	·
COC(=O)[C@]12C[C@H](CC(=O)N3CCN(C(=O)C4CC4)CC3)C(=O)N(CCC3=CCCCC3)C1=C[C@H](C(C)(C)C)O[C@@H]2C	·	·	–	·	·	–	·	·	·	·	·
CCN(CC)S(=O)(=O)c1ccc(S(=O)(=O)Nc2ccc3c(c2)oc2ccccc23)cc1	–	–	32.1	60.3	–	13.7	83.5	–	–	47.4	25.1
COc1ccc(-c2ccc(=O)n(Cc3c(F)cccc3Cl)n2)cc1	·	–	–	–	–	–	·	·	·	·	·
COCCCN1C(=O)[C@H](CC(=O)N2CCCC2)[C@]2(C(=O)OC)CCCCC=C12	·	·	–	·	·	–	·	·	·	·	·
COCCN(C(=O)Cc1cccs1)C(C(=O)NCc1ccc(OC)cc1)c1ccc(OC)cc1 (stereo unspecified)	–	–	–	–	–	–	·	·	·	·	·

From PubChem BioAssay
